Assay results taken from ChEMBL document CHEMBL1629528 (J Med Chem, 2010).
Values belong to the molecule of their own block, whether it stands above or below them. Activity calls are given as the source filed them. The calls are words filed in the database; no cut-off is given here.

What was measured:
[1] = biological target: 5-hydroxytryptamine receptor 1B (Homo sapiens, UniProt P28222); test: Intrinsic activity at human recombinant 5-HT1B receptor expressed in CHO cells by [S35]GTPgammaS binding assay relative to 5-HT; assay type: functional, cell-based
Procedure, shortened: (§1)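 [35S]-GTPγS binding in membranes from 10^6 cells (HEK293 for 5-HT1A; CHO for 5-HT1B, 5-HT1D), preincubated 30 min at 30 °C with compound in 20 mM HEPES pH 7.4, 3 mM MgCl2, 100 mM NaCl, 10 μM GDP, 0.2 mM ascorbate. 100 pM [35S]-GTPγS added, 30 min more at 30 °C; nonspecific with 20 μM GTPγS; filtration and scintillation counting.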

[2] = test system: Rattus norvegicus; test: Inhibition of 8-OH-DPAT-induced hyperlocomotory activity in Sprague-Dawley rat administered orally 60 mins before 8-OH-DPATchallenge; assay type: functional
Procedure, shortened: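 Male Sprague-Dawley rats (250–350 g) dosed orally (5 mL/kg) at 0.03, 0.1 or 0.3 mg/kg or vehicle, 60 min before sc 8-OH-DPAT 0.2 mg/kg (2 mL/kg). Total distance travelled recorded by infrared sensors over 30 min immediately after; 8–9 rats per group.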

[3] = biological target: T1, 5-hydroxytryptamine receptor 1D (Homo sapiens, UniProt P28221); test: Inverse agonist activity at human recombinant 5-HT1D receptor expressed in CHO cells by [S35]GTPgammaS binding assay; assay type: functional, cell-based; procedure, shortened: as §1
[4] = biological target: T2, 5-hydroxytryptamine receptor 1A (Homo sapiens) (UniProt P08908); test: Intrinsic activity at human recombinant 5-HT1A receptor expressed in HEK293 cells by [S35]GTPgammaS binding assay relative to 5-HT; assay type: functional, cell-based; procedure, shortened: as §1
T2 sequence (whole entry): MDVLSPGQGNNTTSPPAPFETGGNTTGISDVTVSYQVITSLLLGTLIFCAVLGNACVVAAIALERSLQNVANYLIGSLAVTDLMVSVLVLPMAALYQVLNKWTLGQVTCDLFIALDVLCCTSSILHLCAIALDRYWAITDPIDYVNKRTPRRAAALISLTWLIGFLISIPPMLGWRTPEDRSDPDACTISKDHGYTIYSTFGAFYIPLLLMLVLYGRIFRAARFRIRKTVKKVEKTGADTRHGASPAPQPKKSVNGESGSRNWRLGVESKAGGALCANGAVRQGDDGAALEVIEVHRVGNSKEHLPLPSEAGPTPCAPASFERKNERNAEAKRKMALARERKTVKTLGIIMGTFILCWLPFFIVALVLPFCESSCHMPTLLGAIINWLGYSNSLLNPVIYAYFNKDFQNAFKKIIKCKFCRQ

[5] = biological target: D(3) dopamine receptor (Homo sapiens, UniProt P35462); test: Binding affinity to human recombinant dopamine D3 receptor by radioligand displacement assay
[6] = biological target: D(2) dopamine receptor (Homo sapiens, UniProt P14416); test: Binding affinity to human recombinant dopamine D2 receptor by radioligand displacement assay
[7] = biological target: 5-hydroxytryptamine receptor 6 (Homo sapiens, UniProt P50406); test: Binding affinity to human recombinant 5-HT6 receptor by radioligand displacement assay
[8] = biological target: 5-hydroxytryptamine receptor 2B (Homo sapiens, UniProt P41595); test: Binding affinity to human recombinant 5-HT2B receptor by radioligand displacement assay
[9] = biological target: Sodium-dependent serotonin transporter (Rattus norvegicus, UniProt P31652); test: Inhibition of [3H]5-HT uptake at SERT in rat cortical synaptosomes; assay type: subcellular, Brain
[10] = biological target: Voltage-gated inwardly rectifying potassium channel KCNH2 (Homo sapiens, UniProt Q12809); test: Displacement of [3H]dofetilide from human ERG by SPA
[11] = biological target: 5-hydroxytryptamine receptor 7 (Homo sapiens, UniProt P34969); test: Binding affinity to human recombinant 5-HT7 receptor by radioligand displacement assay
[12] = biological target: 5-hydroxytryptamine receptor 2A (Homo sapiens, UniProt P28223); test: Binding affinity to human recombinant 5-HT2A receptor by radioligand displacement assay
[13] = biological target: T1, 5-hydroxytryptamine receptor 1D; test: Displacement of [3H]5-HT from human recombinant 5-HT1D receptor expressed in CHO cells; assay type: cell-based
[14] = biological target: T3, 5-hydroxytryptamine receptor 2C (Homo sapiens, UniProt P28335); test: Binding affinity to human recombinant 5-HT2C receptor by radioligand displacement assay
T3 sequence (P28335 whole entry): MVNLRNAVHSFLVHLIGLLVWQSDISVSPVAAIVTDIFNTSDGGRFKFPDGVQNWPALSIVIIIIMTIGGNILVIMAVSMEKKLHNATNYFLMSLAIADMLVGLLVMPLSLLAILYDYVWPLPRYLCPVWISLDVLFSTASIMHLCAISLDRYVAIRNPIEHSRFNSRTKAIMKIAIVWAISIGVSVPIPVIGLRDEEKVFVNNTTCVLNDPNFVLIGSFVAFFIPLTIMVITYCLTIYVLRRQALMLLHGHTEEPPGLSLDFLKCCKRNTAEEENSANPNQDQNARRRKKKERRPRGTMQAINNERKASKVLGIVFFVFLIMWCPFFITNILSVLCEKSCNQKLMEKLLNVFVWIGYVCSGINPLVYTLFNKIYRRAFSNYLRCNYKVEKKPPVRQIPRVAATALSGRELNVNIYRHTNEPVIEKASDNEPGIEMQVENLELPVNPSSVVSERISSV

[15] = biological target: Cytochrome P450 1A2 (Homo sapiens, UniProt P05177); test: Inhibition of human recombinant CYP1A2
[16] = biological target: Cytochrome P450 2D6 (Homo sapiens, UniProt P10635); test: Inhibition of human recombinant CYP2D6
[17] = biological target: T4, Cytochrome P450 3A4 (Homo sapiens, UniProt P08684); test: Inhibition of CYP3A4 in human liver microsomes using atorvastatin as probe
[18] = biological target: T4, Cytochrome P450 3A4; test: Inhibition of CYP3A4 in human liver microsomes using midazolam as probe
[19] = Plasma protein binding in dog at 1 ug/mL by equilibrium dialysis method
[20] = biological target: Alpha-1A adrenergic receptor (Rattus norvegicus, UniProt P43140); test: Inhibition of rat adrenergic alpha1A receptor
[21] = biological target: Cytochrome P450 2C19 (Homo sapiens, UniProt P33261); test: Inhibition of human recombinant CYP219
[22] = biological target: Alpha-1B adrenergic receptor (Rattus norvegicus, UniProt P15823); test: Inhibition of rat adrenergic Alpha-1B receptor
[23] = Protein binding in rat plasma at 1 ug/mL by equilibrium dialysis method
[24] = biological target: T4, Cytochrome P450 3A4; test: Inhibition of human recombinant CYP3A4
[25] = biological target: Cytochrome P450 2C9 (Homo sapiens, UniProt P11712); test: Inhibition of human recombinant CYP2C9
[26] = Plasma protein binding in human at 1 ug/mL by equilibrium dialysis method
[27] = biological target: T4, Cytochrome P450 3A4; test: Inhibition of CYP3A4 in human liver microsomes using nifedipine as probe
[28] = Solubility of the compound in water; assay type: physicochemical
Procedure, shortened: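 Measured on the dihydrochloride salt form, dissolved in water.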

[29] = in vivo; conditions: dog, plasma, po, 10 mg/kg
[30] = AUC (0 to infinity) in Sprague-Dawley rat at 1 mg/kg, po after 24 hrs; assay type: ADME, organism-based; parameters: time infinity, dose 1 mg/kg, route oral; conditions: plasma
Procedure, shortened: (§2)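 Male Sprague-Dawley rats dosed po at 1 mg/kg (10 mL/kg, 1% DMSO in aqueous 0.5% methocel), n=3, as a cassette with other compounds; blood sampled at intervals up to 24 h and analysed by protein precipitation then LC-MS/MS.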

[31] = Ratio of drug level in brain to blood in Sprague-Dawley rat after 1 hr; assay type: ADME, tissue-based; conditions: read-out: BBR
Procedure, shortened: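 Male Sprague-Dawley rats dosed iv at 0.5 mg/kg (2.5% DMSO in glucosate), n=3, as a cassette. At 1 h, CO2 anaesthesia, blood taken by heart puncture and brain removed. Both matrices analysed by protein precipitation and LC-MS/MS.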

[32] = Cmax in Sprague-Dawley rat at 1 mg/kg, po after 24 hrs; assay type: ADME, organism-based; parameters: dose 1 mg/kg, route oral; conditions: in vivo; procedure, shortened: as §2
[33] = Half life in Sprague-Dawley rat at 0.5 mg/kg, iv after 24 hrs; assay type: ADME, organism-based; parameters: dose 0.5 mg/kg, route intravenous; conditions: in vivo
Procedure, shortened: (§3)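 Male Sprague-Dawley rats given 0.5 mg/kg iv (2 mL/kg, 2.5% DMSO in glucosate solution), n=3, cassette dosing; blood collected at intervals up to 24 h, protein precipitation and LC-MS/MS quantification.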

[34] = Solubility of the compound in fed state simulated intestinal fluid at pH 5.5 at 25 degC; assay type: physicochemical
Procedure, shortened: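 Solubility determined at 25 °C in fed state simulated intestinal fluid at pH 5.5.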

[35] = Half life in dog at 0.5 mg/kg, iv; conditions: in vivo
[36] = Half life in cynomolgus monkey at 1 mg/kg, iv; conditions: in vivo
[37] = in vivo; conditions: cynomolgus monkey, po, 10 mg/kg
[38] = Oral bioavailability in Sprague-Dawley rat at 1 mg/kg, po after 24 hrs; assay type: ADME, organism-based; conditions: in vivo; procedure, shortened: as §2
[39] = in vivo; conditions: dog, po, 10 mg/kg
[40] = Clearance in Sprague-Dawley rat at 0.5 mg/kg, iv after 24 hrs; assay type: ADME, organism-based; parameters: dose 0.5 mg/kg, route intravenous; conditions: in vivo; procedure, shortened: as §3
[41] = in vivo; conditions: cynomolgus monkey, po, 10 mg/kg; remark: listed apart in the source
[42] = in vivo; conditions: cynomolgus monkey, plasma, po, 10 mg/kg
[43] = Clearance in cynomolgus monkey at 1 mg/kg, iv; conditions: in vivo
[44] = Clearance in dog at 0.5 mg/kg, iv; conditions: in vivo
[45] = Solubility of the compound in simulated gastric fluid at pH 1.2 at 25 degC; assay type: physicochemical
[46] = in vivo; conditions: dog, po, 1 mg/kg

T1 sequence (P28221 whole entry): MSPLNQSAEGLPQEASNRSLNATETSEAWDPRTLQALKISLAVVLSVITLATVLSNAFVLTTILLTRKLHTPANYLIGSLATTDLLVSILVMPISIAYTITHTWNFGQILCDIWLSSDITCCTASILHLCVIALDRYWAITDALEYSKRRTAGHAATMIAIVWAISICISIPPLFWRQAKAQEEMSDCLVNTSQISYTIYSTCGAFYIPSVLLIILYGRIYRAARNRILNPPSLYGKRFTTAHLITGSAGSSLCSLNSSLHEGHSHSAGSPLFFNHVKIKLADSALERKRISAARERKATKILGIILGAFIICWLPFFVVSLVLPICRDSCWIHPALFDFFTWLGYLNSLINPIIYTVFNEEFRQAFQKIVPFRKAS
T4 sequence (P08684 whole entry): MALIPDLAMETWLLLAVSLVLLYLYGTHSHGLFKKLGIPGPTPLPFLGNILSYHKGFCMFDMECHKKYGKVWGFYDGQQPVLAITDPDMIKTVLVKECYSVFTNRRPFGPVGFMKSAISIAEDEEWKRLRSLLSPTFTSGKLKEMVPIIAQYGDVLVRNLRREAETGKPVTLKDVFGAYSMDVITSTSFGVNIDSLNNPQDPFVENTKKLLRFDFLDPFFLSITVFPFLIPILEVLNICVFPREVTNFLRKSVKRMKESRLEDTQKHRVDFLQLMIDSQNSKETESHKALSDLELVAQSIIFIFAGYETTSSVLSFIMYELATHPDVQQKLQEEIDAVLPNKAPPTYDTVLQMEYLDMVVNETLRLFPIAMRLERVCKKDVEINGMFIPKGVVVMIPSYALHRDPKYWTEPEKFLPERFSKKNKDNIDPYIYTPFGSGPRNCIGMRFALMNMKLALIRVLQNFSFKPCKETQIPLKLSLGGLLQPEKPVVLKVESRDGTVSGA
5-hydroxytryptamine receptor 1B, sequence (P28222 whole entry): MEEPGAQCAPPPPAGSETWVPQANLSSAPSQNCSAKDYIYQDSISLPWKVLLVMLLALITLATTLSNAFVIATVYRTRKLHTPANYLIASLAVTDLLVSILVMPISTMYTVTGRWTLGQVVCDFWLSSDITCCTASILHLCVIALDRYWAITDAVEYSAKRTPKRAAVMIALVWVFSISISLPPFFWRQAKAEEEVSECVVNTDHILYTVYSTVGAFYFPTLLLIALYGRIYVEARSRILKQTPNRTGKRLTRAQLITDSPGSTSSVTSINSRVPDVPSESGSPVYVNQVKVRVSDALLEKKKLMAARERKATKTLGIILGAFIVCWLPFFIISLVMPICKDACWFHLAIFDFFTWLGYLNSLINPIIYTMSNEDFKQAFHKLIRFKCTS
5-hydroxytryptamine receptor 6, sequence (P50406 whole entry): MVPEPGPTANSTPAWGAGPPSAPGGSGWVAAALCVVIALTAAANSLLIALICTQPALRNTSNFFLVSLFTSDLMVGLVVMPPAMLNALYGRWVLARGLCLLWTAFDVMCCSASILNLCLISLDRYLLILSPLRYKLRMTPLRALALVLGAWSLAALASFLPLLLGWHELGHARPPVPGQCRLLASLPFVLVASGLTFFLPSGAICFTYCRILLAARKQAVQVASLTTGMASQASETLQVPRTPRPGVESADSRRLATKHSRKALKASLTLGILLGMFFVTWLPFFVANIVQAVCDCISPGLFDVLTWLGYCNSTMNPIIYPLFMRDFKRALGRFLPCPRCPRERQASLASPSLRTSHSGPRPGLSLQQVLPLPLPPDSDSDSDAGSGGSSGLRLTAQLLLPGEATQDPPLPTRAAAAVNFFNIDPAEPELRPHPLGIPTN
Voltage-gated inwardly rectifying potassium channel KCNH2, sequence (Q12809 whole entry): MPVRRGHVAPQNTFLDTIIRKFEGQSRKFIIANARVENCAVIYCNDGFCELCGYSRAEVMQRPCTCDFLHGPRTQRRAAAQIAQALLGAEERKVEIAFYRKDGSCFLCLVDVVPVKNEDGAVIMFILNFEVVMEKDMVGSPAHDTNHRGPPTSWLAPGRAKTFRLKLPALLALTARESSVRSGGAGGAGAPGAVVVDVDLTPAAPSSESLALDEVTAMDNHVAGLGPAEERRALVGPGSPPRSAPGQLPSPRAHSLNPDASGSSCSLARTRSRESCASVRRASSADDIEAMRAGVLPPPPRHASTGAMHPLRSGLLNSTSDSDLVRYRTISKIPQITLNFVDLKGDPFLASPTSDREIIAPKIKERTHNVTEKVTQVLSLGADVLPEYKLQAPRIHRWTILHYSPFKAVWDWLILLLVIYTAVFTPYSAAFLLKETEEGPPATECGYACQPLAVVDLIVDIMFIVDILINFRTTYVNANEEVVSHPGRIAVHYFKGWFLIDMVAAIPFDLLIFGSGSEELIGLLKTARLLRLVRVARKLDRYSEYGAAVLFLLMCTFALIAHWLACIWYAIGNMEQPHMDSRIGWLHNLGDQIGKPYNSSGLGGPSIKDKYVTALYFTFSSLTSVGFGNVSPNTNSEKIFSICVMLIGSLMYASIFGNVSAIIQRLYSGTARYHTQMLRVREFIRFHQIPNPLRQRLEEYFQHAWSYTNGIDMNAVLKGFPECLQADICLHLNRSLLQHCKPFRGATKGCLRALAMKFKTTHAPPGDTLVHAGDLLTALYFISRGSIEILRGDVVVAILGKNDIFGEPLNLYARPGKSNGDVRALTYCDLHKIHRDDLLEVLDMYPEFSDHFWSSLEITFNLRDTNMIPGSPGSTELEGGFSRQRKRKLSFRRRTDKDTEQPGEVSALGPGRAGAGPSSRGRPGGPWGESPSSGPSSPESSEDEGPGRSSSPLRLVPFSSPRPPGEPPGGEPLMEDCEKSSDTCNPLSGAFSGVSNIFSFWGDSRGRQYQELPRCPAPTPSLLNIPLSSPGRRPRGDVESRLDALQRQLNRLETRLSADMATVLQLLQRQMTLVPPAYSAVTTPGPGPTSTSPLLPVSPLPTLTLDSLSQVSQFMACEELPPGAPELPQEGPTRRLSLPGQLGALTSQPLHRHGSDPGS
Cytochrome P450 1A2, sequence (P05177 whole entry): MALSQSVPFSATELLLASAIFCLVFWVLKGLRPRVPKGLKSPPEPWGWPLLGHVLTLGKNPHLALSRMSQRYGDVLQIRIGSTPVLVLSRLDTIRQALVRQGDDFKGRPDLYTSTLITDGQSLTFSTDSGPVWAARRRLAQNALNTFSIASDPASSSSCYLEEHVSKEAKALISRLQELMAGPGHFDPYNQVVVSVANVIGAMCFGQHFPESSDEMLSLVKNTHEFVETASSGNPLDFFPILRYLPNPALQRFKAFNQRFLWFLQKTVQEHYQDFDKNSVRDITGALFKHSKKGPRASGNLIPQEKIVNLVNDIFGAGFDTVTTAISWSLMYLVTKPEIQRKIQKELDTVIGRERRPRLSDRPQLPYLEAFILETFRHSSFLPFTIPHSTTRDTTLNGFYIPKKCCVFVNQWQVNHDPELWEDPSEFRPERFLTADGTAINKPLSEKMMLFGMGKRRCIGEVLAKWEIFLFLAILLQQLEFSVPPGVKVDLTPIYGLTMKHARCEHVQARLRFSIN
Alpha-1A adrenergic receptor, sequence (P43140 whole entry): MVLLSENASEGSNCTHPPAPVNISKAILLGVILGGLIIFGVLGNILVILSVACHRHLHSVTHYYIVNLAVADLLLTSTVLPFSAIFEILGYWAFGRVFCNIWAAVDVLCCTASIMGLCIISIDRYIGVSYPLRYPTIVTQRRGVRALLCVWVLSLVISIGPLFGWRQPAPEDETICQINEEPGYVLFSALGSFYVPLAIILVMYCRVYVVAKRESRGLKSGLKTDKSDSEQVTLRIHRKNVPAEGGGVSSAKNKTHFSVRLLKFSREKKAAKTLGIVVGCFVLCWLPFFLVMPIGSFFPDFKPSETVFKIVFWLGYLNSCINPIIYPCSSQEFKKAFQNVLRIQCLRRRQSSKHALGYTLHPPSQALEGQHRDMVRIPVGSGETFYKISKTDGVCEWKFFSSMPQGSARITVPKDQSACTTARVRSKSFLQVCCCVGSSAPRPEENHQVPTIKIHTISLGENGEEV
Cytochrome P450 2D6, sequence (P10635 whole entry): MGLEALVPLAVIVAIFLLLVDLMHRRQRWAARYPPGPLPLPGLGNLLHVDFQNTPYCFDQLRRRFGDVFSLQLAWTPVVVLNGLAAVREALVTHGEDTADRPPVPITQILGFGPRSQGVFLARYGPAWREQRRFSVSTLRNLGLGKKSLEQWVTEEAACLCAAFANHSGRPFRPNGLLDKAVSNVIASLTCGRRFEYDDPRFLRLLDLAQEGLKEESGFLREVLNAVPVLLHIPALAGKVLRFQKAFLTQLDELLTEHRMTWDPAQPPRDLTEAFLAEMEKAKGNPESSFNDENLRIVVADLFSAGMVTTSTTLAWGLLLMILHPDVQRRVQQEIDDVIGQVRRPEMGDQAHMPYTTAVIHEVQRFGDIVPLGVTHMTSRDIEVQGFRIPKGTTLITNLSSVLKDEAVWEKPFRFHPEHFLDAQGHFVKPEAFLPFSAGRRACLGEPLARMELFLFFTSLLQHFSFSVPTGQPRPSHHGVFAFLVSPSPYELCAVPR
D(3) dopamine receptor, sequence (P35462 whole entry): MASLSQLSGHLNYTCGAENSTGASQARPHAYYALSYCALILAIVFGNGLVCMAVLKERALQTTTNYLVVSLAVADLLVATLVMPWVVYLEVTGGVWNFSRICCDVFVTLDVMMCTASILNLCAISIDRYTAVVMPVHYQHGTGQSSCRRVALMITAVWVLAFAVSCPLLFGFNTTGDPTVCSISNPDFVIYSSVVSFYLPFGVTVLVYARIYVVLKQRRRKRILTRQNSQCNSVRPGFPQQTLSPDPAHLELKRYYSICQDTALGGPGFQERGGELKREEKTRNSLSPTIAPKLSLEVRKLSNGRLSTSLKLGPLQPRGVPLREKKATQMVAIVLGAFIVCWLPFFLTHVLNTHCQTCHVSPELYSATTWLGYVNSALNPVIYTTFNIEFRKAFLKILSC

SMILES: Cc1ccc2c(N3CCN(CCc4cccc(N5CCOC5=O)c4)CC3)cccc2n1
Ki [5]: 200 nM
Ki [6]: 794 nM
Ki [7]: 3160 nM
Ki [8]: 1260 nM
Ki [9]: 501 nM
Ki [10]: 2000 nM
Ki [11]: 501 nM
Intrinsic activity [1]: 0
Ki [12]: 794 nM
Activity [3]: Active
Intrinsic activity [4]: 0
Ki [13]: 0.158 nM
Ki [14]: > 5010 nM

SMILES: CC(=O)Nc1cccc(CCN2CCN(c3cccc4nc(C)ccc34)CC2)c1
Intrinsic activity [1]: 0
inhibition [2]: Dose-dependent effect
Activity [3]: Active
Intrinsic activity [4]: 0

SMILES: Cc1ccc2c(N3CCN(CCc4cccc(N5CCNC5=O)c4)CC3)cccc2n1 [GSK163090]
IC50 [15]: 96000 nM
Ki [7]: > 5010 nM
IC50 [16]: 86000 nM
IC50 [17]: 21000 nM
IC50 [18]: 21000 nM
Ki [10]: 12600 nM
fraction unbound at 1 ug/mL [19]: 0.045
IC50 [20]: 25.1 nM
IC50 [21]: 76000 nM
IC50 [22]: 25.1 nM
fraction unbound at 1 ug/mL [23]: 0.041
IC50 [24]: 67000 nM
IC50 [25]: 60000 nM
fraction unbound at 1 ug/mL [26]: 0.041
IC50 [27]: 21000 nM
Ki [14]: 1580 nM

Second part, led by results:

Intrinsic activity [1]: 0.1
Activity [3]: Active
Intrinsic activity [4]: 0
SMILES: Cc1ccc2c(N3CCN(CCc4cccc(NS(C)(=O)=O)c4)CC3)cccc2n1
inhibition [2]: Dose-dependent effect

solubility [28]: > 10000 µg/mL
AUC(0-inf) [29]: 2550 ng·h/mL
AUC(0-inf) [30]: 889 ng·h/mL
Kp at 1 h [31]: 0.5
Cmax [32]: 122 ng/mL
half-life [33]: 3.2 h
solubility [34]: 500 µg/mL
half-life [35]: 0.8 h
half-life [36]: 5.3 h
bioavailability [37]: 63%
bioavailability [38]: 58%
Cmax [39]: 1300 ng/mL
clearance [40]: 11 mL/min/kg
Cmax [41]: 1390 ng/mL
AUC(0-inf) [42]: 4220 ng·h/mL
clearance [43]: 25 mL/min/kg
clearance [44]: 60 mL/min/kg
solubility [45]: > 10000 µg/mL
bioavailability [46]: 6%
SMILES: Cc1ccc2c(N3CCN(CCc4cccc(N5CCNC5=O)c4)CC3)cccc2n1.Cl.Cl
ED50 ([2]; po): 0.03 mg/kg
